The results in this text go back to ChEMBL document CHEMBL1140138, “Novel opioid peptide derived antagonists containing (2S)-2-methyl-3-(2,6-dimethyl-4-carbamoylphenyl)propanoic acid [(2S)-Mdcp]” (J Med Chem, 2008).

pIC50, pKi: −log10 of the molar value. Bridge positions count the residues as written; N and C are the ends. Square brackets hold non-standard residues; d marks the D form. Peptide text beside a SMILES is read from it. * marks the point of attachment. Phe(4-NO2) = N[C@@H](Cc1ccc([N+](=O)[O-])cc1)C(=O)O; X1 = Cc1cc(C(N)=O)cc(C)c1C[C@H](C)C(=O)*; Phe(4-F) = N[C@@H](Cc1ccc(F)cc1)C(=O)O; d2Nal = N[C@H](Cc1ccc2ccccc2c1)C(=O)O; Dmt = Cc1cc(O)cc(C)c1C[C@H](N)C(=O)O; dPen = CC(C)(S)[C@@H](N)C(=O)O; Pen = CC(C)(S)[C@H](N)C(=O)O; Sar = CNCC(=O)O

For assay [1], the target named is Delta-type opioid receptor (Mus musculus) (UniProt P32300). The assay is described as follows: (§1) Antagonist activity against delta opioid receptor in mouse vas deference assessed as effect on DPDPE-induced response. In kind it is functional. A digest of the protocol:
(§2)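 Isolated tissue bioassays: mu and kappa antagonism measured in guinea pig ileum, delta antagonism in mouse vas deferens. Antagonist potency expressed as Ke (nM).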

In assay [2] the target is Mu-type opioid receptor (Cavia porcellus) (UniProt P97266). Kind of assay: (§3) Antagonist activity against mu opioid receptor in guinea pig ileum assessed as effect on TAPP-induced response. It is filed as functional, tissue-based. A digest of the protocol: as §2
Mu-type opioid receptor (Cavia porcellus), sequence (P97266 whole entry): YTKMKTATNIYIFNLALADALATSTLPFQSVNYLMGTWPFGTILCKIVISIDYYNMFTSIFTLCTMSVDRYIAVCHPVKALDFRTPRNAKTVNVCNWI
Assay [3] deals with Mu-type opioid receptor (Rattus norvegicus, UniProt P33535). Kind of assay: Displacement of [3H]DAMGO from mu opioid receptor in rat brain membrane. It is filed as cell membranes. Put shortly:
(§4)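 Opioid receptor binding in rat brain membrane preparations. Affinity expressed as Ki (nM).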

Assay [4] addresses Delta-type opioid receptor (Rattus norvegicus, UniProt P33533). Kind of assay: Displacement of [3H]DSLET from delta opioid receptor in rat brain membrane. In kind it is cell membranes. Put shortly:
as §4
In general terms: Loss of bound radioactivity is the signal in a displacement assay; it reports binding, not function.

Assay [5] concerns the target Kappa-type opioid receptor (Cavia porcellus, UniProt P41144). The assay is described as follows: Displacement of [3H]U69593 from kappa opioid receptor in guinea pig brain membrane. In kind it is cell membranes.
The target of assay [6] is Kappa-type opioid receptor (Cavia porcellus) (UniProt P41144). Kind of assay: Antagonist activity against kappa opioid receptor in guinea pig ileum assessed as effect on U50488-induced response. In kind it is functional, tissue-based. Put shortly:
as §2

Assay [7] has as its target Mu-type opioid receptor (Cavia porcellus, UniProt P97266). Described as §3. It is filed as functional, tissue-based. Put shortly: as §2
For assay [8], the target named is Delta-type opioid receptor (Mus musculus, UniProt P32300). Described as §1. It is filed as functional. A digest of the protocol:
as §2

Kappa-type opioid receptor (Cavia porcellus), sequence (P41144 whole entry): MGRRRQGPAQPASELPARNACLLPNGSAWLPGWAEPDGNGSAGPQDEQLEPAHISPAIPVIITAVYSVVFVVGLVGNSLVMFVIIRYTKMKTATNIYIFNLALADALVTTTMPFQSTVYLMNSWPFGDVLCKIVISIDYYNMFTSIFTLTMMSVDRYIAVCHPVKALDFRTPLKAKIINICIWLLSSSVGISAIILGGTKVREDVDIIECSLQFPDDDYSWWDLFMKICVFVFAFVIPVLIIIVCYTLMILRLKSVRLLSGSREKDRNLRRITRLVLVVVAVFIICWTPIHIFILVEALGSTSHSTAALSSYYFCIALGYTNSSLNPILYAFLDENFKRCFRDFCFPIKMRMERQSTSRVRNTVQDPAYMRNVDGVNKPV
Kappa-type opioid receptor, sequence (P41144 whole entry): as above
Mu-type opioid receptor (Cavia porcellus, UniProt P97266), sequence (P97266 whole entry): as the sequence (P97266 whole entry) above
Delta-type opioid receptor (Mus musculus), sequence (P32300 whole entry): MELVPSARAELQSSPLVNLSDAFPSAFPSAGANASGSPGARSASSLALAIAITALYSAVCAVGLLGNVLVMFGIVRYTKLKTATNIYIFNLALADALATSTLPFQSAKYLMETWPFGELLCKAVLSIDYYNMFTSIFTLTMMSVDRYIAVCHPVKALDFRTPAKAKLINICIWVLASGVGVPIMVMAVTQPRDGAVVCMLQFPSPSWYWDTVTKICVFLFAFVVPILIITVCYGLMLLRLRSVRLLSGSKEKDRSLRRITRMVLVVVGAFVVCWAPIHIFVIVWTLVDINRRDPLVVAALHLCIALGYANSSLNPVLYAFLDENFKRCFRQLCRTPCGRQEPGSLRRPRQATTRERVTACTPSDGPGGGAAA
Delta-type opioid receptor (Rattus norvegicus, UniProt P33533), sequence (P33533 whole entry): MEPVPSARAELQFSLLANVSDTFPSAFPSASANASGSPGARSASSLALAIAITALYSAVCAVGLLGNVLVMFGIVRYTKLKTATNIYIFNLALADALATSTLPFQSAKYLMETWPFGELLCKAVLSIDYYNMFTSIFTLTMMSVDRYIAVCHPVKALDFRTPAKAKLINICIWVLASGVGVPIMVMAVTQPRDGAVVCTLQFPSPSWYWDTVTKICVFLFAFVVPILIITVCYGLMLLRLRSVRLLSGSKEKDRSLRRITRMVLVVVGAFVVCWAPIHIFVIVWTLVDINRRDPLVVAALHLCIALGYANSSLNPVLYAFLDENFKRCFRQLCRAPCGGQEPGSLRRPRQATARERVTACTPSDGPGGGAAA
Mu-type opioid receptor (Rattus norvegicus, UniProt P33535), sequence (P33535 whole entry): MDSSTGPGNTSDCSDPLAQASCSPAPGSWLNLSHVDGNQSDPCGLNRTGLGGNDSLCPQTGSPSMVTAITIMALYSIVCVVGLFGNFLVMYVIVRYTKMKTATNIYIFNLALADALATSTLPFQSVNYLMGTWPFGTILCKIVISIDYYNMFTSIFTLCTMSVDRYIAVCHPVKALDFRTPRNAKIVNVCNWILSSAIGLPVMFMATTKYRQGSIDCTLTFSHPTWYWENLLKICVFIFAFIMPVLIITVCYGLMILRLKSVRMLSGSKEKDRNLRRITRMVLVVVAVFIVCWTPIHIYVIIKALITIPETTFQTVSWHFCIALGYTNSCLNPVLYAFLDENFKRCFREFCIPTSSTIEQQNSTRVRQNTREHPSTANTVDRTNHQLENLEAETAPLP
Delta-type opioid receptor (Mus musculus, UniProt P32300), sequence (P32300 whole entry): as the sequence (P32300 whole entry) above

For `Cc1cc(O)cc(C)c1C[C@H](C)C(=O)N[C@H]1C(=O)NCC(=O)N[C@@H](Cc2ccc(F)cc2)C(=O)N[C@H](C(=O)N[C@@H](Cc2ccccc2)C(=O)O)C(C)(C)SSC1(C)C`, the Ke turned out to be 0.785 nM in assay [1], 668 nM in assay [2] and 4370 nM in assay [6]. For the same molecule, the pKi on Mu-type opioid receptor [3] is 6.39; in assay [4], 8.63; in assay [5] it was 5.43.

In the case of `Cc1cc(C(N)=O)cc(C)c1C[C@H](C)C(=O)N[C@H]1C(=O)NCC(=O)N[C@@H](Cc2ccc(F)cc2)C(=O)N[C@H](C(=O)N[C@@H](Cc2ccccc2)C(=O)O)C(C)(C)SSC1(C)C` (X1-[dPen]G[Phe(4-F)][Pen]F-OH; disulfide 1-4), the values for the Ke in assay [1], in assay [2] and in assay [6] were 0.326 nM, 1170 nM and 9980 nM, respectively.

On to `Cc1cc(O)cc(C)c1C[C@H](N)C(=O)N1CCC[C@H]1C(=O)N[C@@H](Cc1c[nH]c2ccccc12)C(=O)N[C@H](Cc1ccc2ccccc2c1)C(N)=O` [ANTANAL-1] (H-[Dmt]PW[d2Nal]-NH2), for which, on Mu-type opioid receptor [7], the negative logarithm of the Ki (pKi) is 8.62.

Regarding `Cc1cc(O)cc(C)c1C[C@H](N)C(=O)N1CCC[C@H]1C(=O)N[C@@H](Cc1ccccc1)C(=O)N[C@H](Cc1ccc2ccccc2c1)C(N)=O` [ANTANAL-2] (H-[Dmt]PF[d2Nal]-NH2), at Mu-type opioid receptor [7], the pKi is 8.82.

Consider `C[C@@H](O)[C@H](NC(=O)[C@H]1NC(=O)[C@H]([C@@H](C)O)NC(=O)[C@H](CCCN)NC(=O)[C@@H](Cc2c[nH]c3ccccc23)NC(=O)[C@H](Cc2ccc(O)cc2)NC(=O)[C@@H](NC(=O)[C@H](N)Cc2ccccc2)CSSC1(C)C)C(N)=O`, for which, at Mu-type opioid receptor [7], the pIC50 is 8.55.

On to `Cc1cc(O)cc(C)c1C[C@H](N)C(=O)N(C)CC(=O)N[C@@H](Cc1ccccc1)C(=O)N[C@H](Cc1ccc2ccccc2c1)C(N)=O` (H-[Dmt][Sar]F[d2Nal]-NH2), for which the Ke in assay [1] came to 305 nM; in assay [2] it was 2.34 nM.

On to `CC[C@H](C)[C@H](NC(=O)[C@H](CCCNC(=N)N)NC(=O)[C@H](CCCNC(=N)N)NC(=O)[C@H](CC(C)C)NC(=O)[C@H](Cc1ccccc1)NC(=O)CNC(=O)CNC(=O)[C@@H](C)Cc1c(C)cc(C(N)=O)cc1C)C(=O)N[C@@H](CCCNC(=N)N)C(=O)N1CCC[C@H]1C(=O)N[C@@H](CCCCN)C(N)=O`, for which the Ke in assay [1] stood at 843 nM; in assay [2], 401 nM; in assay [6], 5.96 nM. The results for the pKi (on Mu-type opioid receptor [3]; in assay [4]; in assay [5]) were 7.53, 7.57 and 7.59, respectively.

Consider `Cc1cc(C(N)=O)cc(C)c1C[C@H](C)C(=O)N[C@@H]1CSSC[C@H](C(N)=O)NC(=O)[C@H](Cc2ccc([N+](=O)[O-])cc2)NC(=O)CNC1=O` (X1-[dC]G[Phe(4-NO2)][dC]-NH2; disulfide 1-4), for which the Ke was determined as 9.78 nM in assay [1], 1.24 nM in assay [2] and 18.9 nM in assay [6].

Regarding `Cc1cc(O)cc(C)c1CCC(=O)N[C@@H]1CCCCNC(=O)NC[C@@H](C(N)=O)NC(=O)[C@H](Cc2ccccc2)NC(=O)CNC1=O`, the figures for the negative-log Ki (pKi) (in assay [8]; on Mu-type opioid receptor [7]) were 6.56 and 7.81, respectively.

In the case of `Cc1cc(O)cc(C)c1C[C@H](C)C(=O)N[C@@H]1CSSC[C@H](C(N)=O)NC(=O)[C@H](Cc2ccc([N+](=O)[O-])cc2)NC(=O)CNC1=O`, the Ke in assay [1] came to 3.48 nM; in assay [2], 1.48 nM; in assay [6], 6.41 nM. The negative-log Ki (pKi) in assay [5] was 7.03.

The term pKi denotes the negative decadic logarithm of the Ki, by convention in mol/L. As a reminder, the pIC50 is the negative decadic logarithm of the IC50, by convention in mol/L.
